Results taken from paper PMC9514064 (Protein Science : A Publication of the Protein Society, 2022).
“And” between values parts separate entries of the source, which are not always exact repeats. Identical values can stand only once. Like-named read-outs stand apart in the source and are kept apart here.

Columns and labels:
Bst TRAP11 = biological target: T1, Bst TRAP11 (Geobacillus stearothermophilus, UniProt Q9X6J6); format: binding, B. stearothermophilus
T1 sequence (Q9X6J6 1-74): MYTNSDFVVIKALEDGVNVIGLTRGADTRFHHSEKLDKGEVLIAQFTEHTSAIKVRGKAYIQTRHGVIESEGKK
In short: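 Apo 11-mer protein dialysed into 400 mM ammonium acetate. Samples of 6.0–7.4 μM protein with 0–140 μM Trp (serial dilutions) were prepared fresh in parallel. Native MS on an Orbitrap UHMR at ~25°C. Relative abundances of Trp-bound states came from integrated peak areas, with binding-site concentration corrected by a quadratic independent-sites fit. Populations were fit globally to a nearest-neighbour model (ΔG₀, ΔGα) by Powell minimisation.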

Bha TRAP12 [1] = biological target: T2, Bha TRAP12 (Halalkalibacterium halodurans, UniProt Q9KCC6); format: binding, B. halodurans
T2 sequence (Q9KCC6 1-76): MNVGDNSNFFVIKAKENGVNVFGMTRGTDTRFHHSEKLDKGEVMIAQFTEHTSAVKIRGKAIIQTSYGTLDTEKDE
In short: (§1)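 Apo protein dialysed into 400 mM ammonium acetate, adjusted to pH 8 with NH₄OH. Samples of 6.0–7.4 μM protein with 0–140 μM Trp were prepared fresh in parallel. Native MS on an Orbitrap UHMR at ~25°C, each point in triplicate with different emitters. Abundances of the 0–12-bound states came from peak areas, with protein concentration corrected by a quadratic independent-sites fit. A 12-site NN model was fit globally by Powell minimisation; uncertainties are SD of three repeats.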

Bha TRAP12 [2] = biological target: T2, Bha TRAP12; assay: Isothermal titration calorimetry, Trp into TRAP; format: binding, B. halodurans; conditions: ITC 25°C, two-sites model
In short: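 Tag-free protein (C-terminal ENLYFQ left after TEV cleavage), expressed in E. coli BL21(DE3), made Trp-free by Gdn-HCl denaturation, RP-HPLC, refolding and SEC, then dialysed into buffer A (100 mM NaCl, 50 mM NaPO₄, pH 8.0). 293 μM Trp (in dialysate) titrated into 23 μM protomers, 25°C, 307 rpm. Integrated heats fit to a two-sites model; oligomer concentration corrected via fitted n; 200-sample bootstrap confidence intervals.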

Bst TRAP12 ∆71 = biological target: T3, Bst TRAP12 ∆71 (Geobacillus stearothermophilus, UniProt Q9X6J6); format: binding, B. stearothermophilus
T3 sequence (Q9X6J6 1-69 limits assumed): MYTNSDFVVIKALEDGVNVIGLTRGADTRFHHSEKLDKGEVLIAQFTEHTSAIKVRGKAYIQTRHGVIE
In short: as §1

[3] = 1/(αK 0), NN model, dissociation constant for sites with one bound neighbor, ~25°C
[4] = 1/K 0, NN model, dissociation constant for isolated sites, ~25°C
[5] = NN model, sites with 1 occupied neighbor, ~25°C
[6] = NN model, sites with no occupied neighbors, room temperature ~25°C, 400 mM ammonium acetate

N[C@@H](Cc1c[nH]c2ccccc12)C(=O)O [Trp, tryptophan]
Kd (Bst TRAP11; [3]): 4.4 ± 1.9 µM
Kd (Bst TRAP11; [4]): 36 ± 12 µM
Cooperativity factor α (Bst TRAP11; NN model, K N1/K 0): 8 and 8 ± 5
coupling energy ΔG α (Bst TRAP11; NN model, between adjacent sites): −1.2 ± 0.3 kcal mol^−1 interaction^−1
ΔG 0 + ΔG α (Bst TRAP11; [5]): -7.3 ± 0.3 kcal/mol
ΔG 0 (Bst TRAP11; [6]): -6.1 ± 0.2 kcal/mol
Kd (Bha TRAP12 [1]; [3]): 2.8 ± 0.8 µM
Kd (Bha TRAP12 [1]; [4]): 720 ± 140 µM
Cooperativity factor α (Bha TRAP12 [1]; NN model, K N1/K 0, fold increase in affinity with one occupied neighbor): 256 and 256 ± 87
ΔG 0 + ΔG α (Bha TRAP12 [1]; [5]): -7.6 ± 0.2 kcal/mol
ΔG 0 (Bha TRAP12 [1]; [6]): -4.3 ± 0.1 kcal/mol
n (fitted binding sites), Site 1 (Bha TRAP12 [2]; buffer A): ≈ 1
n (fitted binding sites), Site 2 (Bha TRAP12 [2]; buffer A): ~ 11
Kd (Bha TRAP12 [2]; Kd,1 (Site 1), first Trp): 1.8 ± 0.3 µM
Kd (Bst TRAP12 ∆71; [3]): 7.8 ± 1.2 µM
Kd (Bst TRAP12 ∆71; [4]): 217 ± 13 µM
Cooperativity factor α (Bst TRAP12 ∆71; NN model, K N1/K 0): 28 and 28 ± 5
ΔG 0 + ΔG α (Bst TRAP12 ∆71; [5]): -7.0 ± 0.1 kcal/mol
ΔG 0 (Bst TRAP12 ∆71; [6]): -5.00 ± 0.03 kcal/mol
